Laboratory results from ChEMBL document CHEMBL3227946, “Antianaphylactic agents. 1. 2-(Acylamino)oxazoles” (1979).
The source made the active and inactive calls. The rule behind the calls is not given here.

How the values were obtained:
[1] = Antianaphylactic activity in human chopped lung treated with atopic serum isolated from patients allergic to cocksfoot pollen assessed as inhibition of antigen-induced slow-reacting substance of anaphylaxis release at 10 ug/mL after 15 mins relative to control; assay type: functional; conditions: 0.25 h
Method in brief: (§1)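 Surgical human lung (bronchial carcinoma resections) was washed in Hank's, chopped into 0.5-mm cubes and incubated for 18 h at 18 °C with atopic serum from cocksfoot pollen-allergic patients. Tissue was washed, equilibrated in Tyrode's at 37 °C and challenged with saline pollen extract ± compound for 15 min. Histamine or SRS-A in the supernatant was bioassayed on guinea pig ileum. Values are % inhibition, mean of four samples.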

[2] = Antianaphylactic activity in human chopped lung treated with atopic serum isolated from patients allergic to cocksfoot pollen assessed as inhibition of antigen-induced histamine release at 10 ug/mL after 15 mins relative to control; assay type: functional; conditions: 0.25 h; method in brief: as §1
[3] = Antianaphylactic activity in ovalbumin sensitized albino guinea pig chopped lung assessed as inhibition of antigen-induced slow-reacting substance of anaphylaxis release at 10 ug/mL after 15 mins relative to control; assay type: functional, Cavia porcellus
Method in brief: (§2)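 Lungs were perfused with Tyrode's, chopped into 0.5-mm cubes and split into 100-mg aliquots. Aliquots were challenged with antigen ± compound and rocked at 37 °C for 15 min. Unchallenged controls gave spontaneous release. Supernatant histamine or SRS-A was bioassayed on guinea pig ileum against standards. Values are % inhibition, mean of four samples.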

Cavia porcellus [4] = experiment: Antianaphylactic activity in ovalbumin/ovalbumin aerosol sensitized guinea pig bronchospasm model assessed as ratio of mean collapse time after pretreatment with compound in presence of mepyramine to mean collapse time of control animal at 2 x 100 mg/kg, po compound administered prior to antigen challenge by Herxheimer test; assay type: functional
Method in brief: (§3)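 Ovalbumin-sensitized male guinea pigs were exposed in a chamber to ovalbumin aerosol (1% w/v) until a convulsive cough; that time is the collapse time. Compound was given orally either 2 h before challenge or in two doses at 0.5 and 3 h before. Where used, mepyramine was given at 0.5 mg/kg sc 0.5 h before. Ratio is mean collapse time of treated animals over that of controls.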

[5] = Antianaphylactic activity in ovalbumin sensitized albino guinea pig chopped lung assessed as inhibition of antigen-induced histamine release at 10 ug/mL after 15 mins relative to control; assay type: functional, Cavia porcellus; method in brief: as §2
Cavia porcellus [6] = experiment: Antianaphylactic activity in ovalbumin/ovalbumin aerosol sensitized guinea pig bronchospasm model assessed as ratio of mean collapse time after pretreatment with compound to mean collapse time of control animal at 2 x 100 mg/kg, po compound administered prior to antigen challenge by Herxheimer test; assay type: functional; method in brief: as §3
Rattus norvegicus = experiment: Antianaphylactic activity in antiovalbumin IgE serum-treated Wistar rat at 2 x 100 mg/kg, po administered 2.5 hrs prior to ovalbumin challenge measured after 45 mins by passive cutaneous anaphylaxis test; assay type: functional, organism-based; set-up: dose 100 mg/kg; conditions: in the assay text read “2 hrs and again 30 mins prior to” for “2.5 hrs prior to”
Method in brief: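 Female Wistar rats, shaved and lightly anaesthetized, received an intradermal abdominal injection of diluted rat antiovalbumin IgE serum. After 24 h they were challenged iv with ovalbumin mixed with dye. Compound was given at 2 h and again at 30 min before challenge. Rats were killed 45 min after challenge and the blue area on the inner skin surface was measured.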

Cavia porcellus [7] = experiment: Antianaphylactic activity in ovalbumin/ovalbumin aerosol sensitized guinea pig bronchospasm model assessed as ratio of mean collapse time after pretreatment with compound to mean collapse time of control animal at 0.5 mg/kg, sc by Herxheimer test; assay type: functional; conditions: route subcutaneous
Method in brief: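 Ovalbumin-sensitized male guinea pigs were given mepyramine at 0.5 mg/kg sc 0.5 h before exposure to ovalbumin aerosol (1% w/v) in a chamber. Collapse time is the time to a convulsive cough. Ratio is mean collapse time of mepyramine-treated animals over that of controls.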

Cavia porcellus [8] = experiment: Antianaphylactic activity in ovalbumin/ovalbumin aerosol sensitized guinea pig bronchospasm model assessed as ratio of mean collapse time after pretreatment with compound in presence of mepyramine to mean collapse time of control animal at 1 x 2 mg/kg, po compound administered prior to antigen challenge by Herxheimer test; assay type: functional; method in brief: as §3
Cavia porcellus [9] = experiment: Antianaphylactic activity in ovalbumin/ovalbumin aerosol sensitized guinea pig bronchospasm model assessed as ratio of mean collapse time after pretreatment with compound to mean collapse time of control animal at 1 x 2 mg/kg, po compound administered prior to antigen challenge by Herxheimer test; assay type: functional; method in brief: as §3

SMILES | inhibition at 10 µg/mL [1] | inhibition at 10 µg/mL [2] | inhibition (INH) [3] | Ratio (Cavia porcellus [4]) | inhibition (INH) [5] | Ratio (Cavia porcellus [6]) | Activity (Rattus norvegicus) | Ratio (Cavia porcellus [7]) | Ratio (Cavia porcellus [8]) | Ratio (Cavia porcellus [9])
CCCCN(C(=O)C1CC1)c1nc(C)co1 | 72% | 0% | 46% | 13.9 | 22% | 12.2 | inactive | – | – | –
COc1ccc(CN(CCN(C)C)c2ccccn2)cc1 [PYRILAMINE] | – | – | – | – | – | – | – | 3.7 | – | –
CCCCN(C(=O)C1CCC1)c1nc(C)co1 | 55% | 0% | 74% | 7.4 | 34% | 1.5 | inactive | – | – | –
CCCCN(C(=O)CCC)c1nc(C)co1 | 88% | 14% | 52% | 6.4 | 33% | 4.3 | inactive | – | – | –
CCCCN(C(=O)C(C)(C)C)c1nc(C)co1 | 23% | 37% | 23% | 7.7 | 0% | 4.4 | inactive | – | – | –
CCCCCC(=O)N(CCC)c1nc(C)co1 | 47% | 44% | 47% | 4.7 | 44% | 1.4 | inactive | – | – | –
CCCCC(=O)N(CCC)c1nc(C)co1 | 38% | 0% | 55% | 5.8 | 48% | 0.8 | inactive | – | – | –
CCCCN(C(=O)C(C)C)c1nc(C)co1 [ISAMOXOLE] | 93% | 23% | 54% | 5.9 | 38% | 4.6 | inactive | – | – | –
CN1CCC(=C2c3ccccc3CC(=O)c3sccc32)CC1 [KETOTIFEN] | 100% | 23% | – | – | – | – | – | – | 7.2 | 4.2
